From publication PMC8208316 (Chemical Science, 2021)
Where “and” joins values, the source holds several entries; their conditions need not be identical. Equal values may be shown once.

Experiments:
[1] = COS release in the presence of thiols by membrane inlet mass-spectrometry; type: physicochemical; conditions: 50 μM precursor, NAC 0.25 mM, PBS pH 7.4, 37 °C
[2] = Decomposition of precursors in the presence of thiol; type: physicochemical
H9c2 cardiac myoblasts [3] = assay: Protection from H2O2-mediated oxidative stress, CCK-8 viability assay; type: cell-based, rat
Kinetics of RSSH release = type: physicochemical; conditions: for half-life at 100 µM: phosphate buffered saline with MMTS (1 mM) as RSSH trap, pH 7.4; for phenol byproduct 4a–f yield: precursor 100 μM, MMTS 1 mM, pH 7.4 PBS containing DTPA, HPLC
In short: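 Test compound (100 μM) incubated at 37 °C with MMTS (1 mM) as RSSH trap in PBS (pH 7.4, 100 mM) containing DTPA (100 μM). Timed aliquots quenched with 0.1% formic acid and analysed by HPLC: precursor at 240 nm, phenol at 275 nm. First-order rate constants from single-exponential fits; average of three experiments.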

H9c2 cardiac myoblasts [4] = assay: Intracellular sulfane sulfur detection using the SSP4 probe; type: cell-based, rat
In short: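 H9c2 cells loaded with SSP4 (20 μM) plus CTAB (500 μM) for 20 min, then washed with serum-free medium. Test compound added at 0–200 μM. Plate-reader fluorescence (ex 482 nm, em 515 nm) read at set times over 3 h and normalised to the 0 μM value at each time. Mean ± SEM, n = 3 per group, three independent experiments.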

H9c2 cardiac myoblasts [5] = assay: Protection from H2O2-mediated oxidative stress, Sytox green viability assay; type: cell-based, rat; conditions: pretreatment 4 and 8 h, then H2O2 200 μM
[6] = 10 equiv. MMTS, PBS pH 7.4, 100 mM, 37 °C

## COC(=O)C(NC(C)=O)C(C)(C)SSC(=O)Oc1ccccc1 (stereo not drawn) [1a]
[1]
  COS production with respect to precursor 13: approximately 20%
[2]; 5 equiv. N-acetylcysteine methyl ester
  formation of byproduct 9a (indication of RSSH yield): 53%
H9c2 cardiac myoblasts [3]; pretreatment 5 μM for 8 h, then H2O2 200 μM
  protection against H2O2-mediated toxicity (cell viability, CCK-8): shows protection
H9c2 cardiac myoblasts [3]; pretreatment 4 h (0–50 μM), then H2O2 200 μM 2 h
  protection against H2O2-mediated toxicity (cell viability, CCK-8): dose-dependent decrease of H2O2-induced toxicity
Kinetics of RSSH release; [6]
  k, disappearance of precursor (first-order): 0.00539 min⁻¹
  k, formation of phenol (first-order): 0.00533 min⁻¹
Kinetics of RSSH release
  half-life at 100 µM: 2.15 ± 0.0333 h
Kinetics of RSSH release; 37 °C
  phenol byproduct 4a–f yield: 92% and 92 ± 2%
H9c2 cardiac myoblasts [4]; 50 μM
  SSP4 fluorescence signal (intracellular sulfane sulfur): did not observe a significant increase
H9c2 cardiac myoblasts [4]; 100 and 200 μM, over 3 h
  SSP4 fluorescence intensity (intracellular sulfane sulfur): dose-dependent increases in fluorescence intensity
H9c2 cardiac myoblasts [5]
  protection against H2O2-mediated toxicity (Sytox): consistently shows protective effects

## COC(=O)C(NC(C)=O)C(C)(C)SSC(=O)Oc1ccc(C)cc1 (stereo not drawn) [1b]
Kinetics of RSSH release
  half-life at 100 µM: 2.28 ± 0.0667 h
Kinetics of RSSH release; 37 °C
  phenol byproduct 4a–f yield: 93 ± 4%

## COC(=O)C(NC(C)=O)C(C)(C)SSC(=O)Oc1ccc(OC)cc1 (stereo not drawn) [1c]
Kinetics of RSSH release
  half-life at 100 µM: 2.45 ± 0.0333 h
Kinetics of RSSH release; 37 °C
  phenol byproduct 4a–f yield: 92 ± 1%

## COC(=O)C(NC(C)=O)C(C)(C)SSC(=O)Oc1ccc(F)cc1 (stereo not drawn) [1d]
Kinetics of RSSH release
  half-life at 100 µM: 1.6 ± 0.05 h
Kinetics of RSSH release; 37 °C
  phenol byproduct 4a–f yield: 96 ± 6%

## COC(=O)C(NC(C)=O)C(C)(C)SSC(=O)Oc1ccc(C#N)cc1 (stereo not drawn) [1f]
Kinetics of RSSH release
  half-life at 100 µM: 0.467 ± 0.0167 h
Kinetics of RSSH release; 37 °C
  phenol byproduct 4a–f yield: 97 ± 2%

## COC(=O)C(CSSSCC(NC(C)=O)C(=O)OC)NC(C)=O [N-Ac-OMe-Cys-(S)3, N-acetyl O-methyl cysteine trisulfide, reference compound]
H9c2 cardiac myoblasts [4]
  SSP4 fluorescence signal in H9c2 cells compared with 1a: higher fluorescence signal

## COC(=O)C(NC(C)=O)C(C)(C)SSC(=O)OCc1ccccc1 (stereo not drawn) [compound 8]
[1]
  COS generation in the presence of NAC (comparison): slower COS generation
[2]; in the presence of thiol
  decomposition rate in the presence of thiol with respect to 1a: about six times slower
Kinetics of RSSH release
  half-life at 100 µM: 37.2 ± 1.57 h

## Oc1ccccc1 [phenol, reference compound]
H9c2 cardiac myoblasts [3]; 50 μM for 4 and 8 h, then H2O2 200 μM 2 h
  protection against H2O2-mediated toxicity (cell viability, CCK-8): no protective effect
